{
  "source": "paper PMC10616755",
  "about": "(RSC Advances, 2023)",
  "key": {"MCF-7 [1]": {"test_system": "MCF-7", "conditions": "read-out: Cytotoxic activity IC50 MCF-7, cited from earlier work"}, "HCT-116 [2]": {"test_system": "HCT-116", "conditions": "read-out: Cytotoxic activity IC50 HCT-116, cited from earlier work"}, "HCT-116 [3]": {"test_system": "HCT-116", "assay": "MTT cytotoxicity assay, HCT-116", "assay_type": "cell-based, human", "conditions": "for Cytotoxicity grade HCT-116: grade in words in text; for SI (HCT-116): selectivity index WI-38 vs HCT-116", "how_it_was_run": "(§1)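 MTT viability assay on human HCT-116 and MCF-7 lines. Each test compound was run at 100, 50, 25, 12.5, 6.25, 3.125 and 1.56 μM, with IC50 determined per cell line.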"}, "MCF-7 [4]": {"test_system": "MCF-7", "assay": "MTT cytotoxicity assay, MCF-7", "assay_type": "cell-based, human", "conditions": "for Cytotoxicity grade MCF-7: grade in words in text; for SI (MCF-7): selectivity index WI-38 vs MCF-7", "how_it_was_run": "as §1"}, "WI-38": {"test_system": "WI-38", "assay": "MTT cytotoxicity on normal lung fibroblast", "assay_type": "cell-based, human", "conditions": "read-out: Cytotoxicity on WI-38 IC50; normal cell line, MTT assay"}, "p53": {"test_system": "p53", "assay": "Active p53 level", "assay_type": "cell-based, human"}, "caspase-3": {"test_system": "caspase-3", "assay": "Active caspase-3 level", "assay_type": "cell-based, human"}, "VEGFR-2": {"molecular_target": "VEGFR-2 (Homo sapiens, UniProt P35968)", "sequence (P35968 20-1356)": "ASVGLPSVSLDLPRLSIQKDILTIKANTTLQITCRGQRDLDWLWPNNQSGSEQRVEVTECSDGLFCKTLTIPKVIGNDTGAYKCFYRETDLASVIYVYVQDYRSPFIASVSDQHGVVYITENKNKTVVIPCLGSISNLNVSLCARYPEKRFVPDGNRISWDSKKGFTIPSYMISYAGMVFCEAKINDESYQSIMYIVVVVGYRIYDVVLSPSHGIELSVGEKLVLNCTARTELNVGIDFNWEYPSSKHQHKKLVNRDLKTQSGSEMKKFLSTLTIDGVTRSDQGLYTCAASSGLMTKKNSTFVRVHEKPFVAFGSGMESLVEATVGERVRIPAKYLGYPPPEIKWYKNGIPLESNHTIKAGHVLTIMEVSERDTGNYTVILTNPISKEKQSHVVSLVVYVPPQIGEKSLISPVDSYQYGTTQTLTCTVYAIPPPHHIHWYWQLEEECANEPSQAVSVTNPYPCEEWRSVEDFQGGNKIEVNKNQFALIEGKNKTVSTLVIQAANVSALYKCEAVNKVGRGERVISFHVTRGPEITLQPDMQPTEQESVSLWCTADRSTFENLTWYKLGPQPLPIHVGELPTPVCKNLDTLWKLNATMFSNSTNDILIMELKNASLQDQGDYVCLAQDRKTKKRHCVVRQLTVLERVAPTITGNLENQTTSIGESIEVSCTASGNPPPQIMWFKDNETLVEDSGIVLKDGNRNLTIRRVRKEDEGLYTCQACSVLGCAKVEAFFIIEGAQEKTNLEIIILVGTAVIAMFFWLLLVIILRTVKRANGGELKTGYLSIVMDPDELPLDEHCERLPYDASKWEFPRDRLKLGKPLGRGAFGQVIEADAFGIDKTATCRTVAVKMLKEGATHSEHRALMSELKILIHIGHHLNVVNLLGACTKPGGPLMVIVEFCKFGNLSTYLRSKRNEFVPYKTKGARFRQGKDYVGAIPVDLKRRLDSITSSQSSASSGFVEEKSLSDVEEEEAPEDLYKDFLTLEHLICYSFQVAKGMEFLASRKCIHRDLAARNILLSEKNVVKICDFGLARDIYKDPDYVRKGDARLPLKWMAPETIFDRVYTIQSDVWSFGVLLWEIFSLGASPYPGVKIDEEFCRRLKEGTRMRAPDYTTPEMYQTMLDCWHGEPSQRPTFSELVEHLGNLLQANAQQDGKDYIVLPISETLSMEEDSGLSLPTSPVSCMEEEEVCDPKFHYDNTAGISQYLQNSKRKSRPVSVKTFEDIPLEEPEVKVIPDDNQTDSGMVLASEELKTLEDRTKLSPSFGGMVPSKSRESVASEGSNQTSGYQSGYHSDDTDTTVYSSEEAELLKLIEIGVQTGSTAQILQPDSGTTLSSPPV", "assay": "VEGFR-2", "assay_type": "biochemical", "conditions": "VEGFR-2 inhibitory activity IC50"}, "[5]": {"assay": "MTT cytotoxicity on normal lung fibroblast", "assay_type": "cell-based, human", "conditions": "human, WI-38 normal lung fibroblast cells"}, "BCL2": {"test_system": "BCL2", "assay": "BCL2 level", "assay_type": "cell-based", "conditions": "control = 1"}, "BAX": {"test_system": "BAX", "assay": "BAX level", "assay_type": "cell-based", "conditions": "control = 1"}, "[6]": {"conditions": "sorafenib reference value ref 36"}, "[7]": {"conditions": "Homo sapiens, HCT-116, read-out: Cytotoxic activity IC50 HCT-116"}, "[8]": {"conditions": "Homo sapiens, MCF7, read-out: Cytotoxic activity IC50 MCF-7"}, "[9]": {"conditions": "read-out: Cytotoxic activity IC50 HCT-116, MTT assay"}, "[10]": {"conditions": "read-out: Cytotoxic activity IC50 MCF-7, MTT assay"}, "[11]": {"conditions": "sunitinib reference value ref 34,35"}},
  "note": "Where two headings read alike, the source gives them in different places.",
  "data": [
    {"compound": "CNC(=O)c1cc(Oc2ccc(NC(=O)Nc3ccc(Cl)c(C(F)(F)F)c3)cc2)ccn1", "note": "[Sorafenib]", "values": [
      {"measurement": "IC50", "setting": "MCF-7 [1]; [6]", "result": "16 ± 3.6", "unit": "µM"},
      {"measurement": "IC50", "setting": "HCT-116 [2]; [6]", "result": "18.6 ± 1.9", "unit": "µM"}
    ]},
    {"compound": "Cc1cccc(NC(=O)CCc2nc3cc(Cl)ccc3[nH]c2=O)c1", "note": "[Compound 12, 3-(6-Chloro-1,2-dihydro-2-oxoquinoxalin-3-yl)-N-m-tolylpropanamide]", "values": [
      {"measurement": "IC50", "setting": "HCT-116 [3]; [7]", "result": "28.4 ± 2.2", "unit": "µM"},
      {"measurement": "IC50", "setting": "MCF-7 [4]; [8]", "result": "24.6 ± 1.9", "unit": "µM"}
    ]},
    {"compound": "Cc1ccc(NC(=O)CCc2nc3cc(Cl)ccc3[nH]c2=O)cc1", "note": "[Compound 11, 3-(6-Chloro-1,2-dihydro-2-oxoquinoxalin-3-yl)-N-p-tolylpropanamide]", "values": [
      {"measurement": "IC50", "setting": "HCT-116 [3]; [7]", "result": "61.4 ± 3.4", "unit": "µM"},
      {"measurement": "IC50", "setting": "MCF-7 [4]; [8]", "result": "54 ± 3.1", "unit": "µM"}
    ]},
    {"compound": "2,4-Dichloro-N′-(3-(6-chloro-3-oxo-3,4-dihydroquinoxalin-2-yl)-propanoyl) benzohydrazide [Compound 19]", "values": [
      {"measurement": "Cytotoxicity grade HCT-116", "setting": "HCT-116 [3]", "result": "very strong (1–10 (very strong))"},
      {"measurement": "IC50", "setting": "HCT-116 [3]; [9]", "result": "6.18 ± 2.1", "unit": "µM"},
      {"measurement": "SI (HCT-116)", "setting": "HCT-116 [3]", "result": 11.58},
      {"measurement": "Cytotoxicity grade MCF-7", "setting": "MCF-7 [4]", "result": "very strong (1–10 (very strong))"},
      {"measurement": "IC50", "setting": "MCF-7 [4]; [10]", "result": "5.11 ± 0.8", "unit": "µM"},
      {"measurement": "SI (MCF-7)", "setting": "MCF-7 [4]", "result": 14.01},
      {"measurement": "IC50", "setting": "WI-38", "result": "71.6 ± 2.8", "unit": "µM"}
    ]},
    {"compound": "Cc1ccccc1NC(=O)CCc1nc2cc(Cl)ccc2[nH]c1=O", "note": "[Compound 13, 3-(6-Chloro-1,2-dihydro-2-oxoquinoxalin-3-yl)-N-o-tolylpropanamide]", "values": [
      {"measurement": "IC50", "setting": "HCT-116 [3]; [7]", "result": "22.2 ± 1.9", "unit": "µM"},
      {"measurement": "IC50", "setting": "MCF-7 [4]; [8]", "result": "18.9 ± 1.4", "unit": "µM"}
    ]},
    {"compound": "O=C(CCc1nc2cc(Cl)ccc2[nH]c1=O)Nc1ccc(C(=O)O)cc1", "note": "[Compound 16, 4-(3-(6-Chloro-1,2-dihydro-2-oxoquinoxalin-3-yl)propanamido)benzoic acid]", "values": [
      {"measurement": "IC50", "setting": "HCT-116 [3]; [7]", "result": "75.1 ± 3.6", "unit": "µM"},
      {"measurement": "Cytotoxicity grade HCT-116", "setting": "HCT-116 [3]", "result": "weak (51–100 (weak))"},
      {"measurement": "IC50", "setting": "MCF-7 [4]; [8]", "result": "67.2 ± 3.5", "unit": "µM"},
      {"measurement": "Cytotoxicity grade MCF-7", "setting": "MCF-7 [4]", "result": "weak (51–100 (weak))"}
    ]},
    {"compound": "CCN(CC)CCNC(=O)c1c(C)[nH]c(/C=C2\\C(=O)Nc3ccc(F)cc32)c1C", "note": "[Sunitinib]", "values": [
      {"measurement": "p53", "setting": "p53; MCF-7 cells, control 22.19 ± 8.39", "result": "278.34 ± 5.27", "unit": "pg/mL"},
      {"measurement": "p53 Fld", "setting": "p53; vs control", "result": 12.543, "unit": "fold"},
      {"measurement": "IC50", "setting": "MCF-7 [1]; [11]", "result": "4.77 ± 0.2", "unit": "µM"},
      {"measurement": "IC50", "setting": "HCT-116 [2]; [11]", "result": "3.42 ± 0.5", "unit": "µM"},
      {"measurement": "Caspase 3", "setting": "caspase-3; MCF-7 cells, control 47.88 ± 13.15", "result": "384.53 ± 8.40", "unit": "pg/mL"},
      {"measurement": "Caspase 3 Fld", "setting": "caspase-3; vs control", "result": 8.031, "unit": "fold"}
    ]},
    {"compound": "O=C(CCc1nc2cc(Cl)ccc2[nH]c1=O)Nc1ccccc1O", "note": "[Compound 9, 3-(6-Chloro-1,2-dihydro-2-oxoquinoxalin-3-yl)-N-(2-hydroxyphenyl)propanamide]", "values": [
      {"measurement": "IC50", "setting": "HCT-116 [3]; [7]", "result": "7.19 ± 0.7", "unit": "µM"},
      {"measurement": "SI (HCT-116)", "setting": "HCT-116 [3]", "result": 11.98},
      {"measurement": "IC50", "setting": "MCF-7 [4]; [8]", "result": "6.92 ± 0.5", "unit": "µM"},
      {"measurement": "SI (MCF-7)", "setting": "MCF-7 [4]", "result": 12.44},
      {"measurement": "IC50", "setting": "VEGFR-2", "result": 0.131, "unit": "µM"},
      {"measurement": "IC50", "setting": "[5]", "result": "86.1 ± 4.1", "unit": "µM"}
    ]},
    {"compound": "4-(3-(6-Chloro-1,2-dihydro-2-oxoquinoxalin-3-yl)propaneamido)-4-oxobutanoic acid [Compound 20]", "values": [
      {"measurement": "IC50", "setting": "HCT-116 [3]; [9]", "result": "26.4 ± 3.8", "unit": "µM"},
      {"measurement": "SI (HCT-116)", "setting": "HCT-116 [3]", "result": 3.52},
      {"measurement": "IC50", "setting": "MCF-7 [4]; [10]", "result": "10.2 ± 3.3", "unit": "µM"},
      {"measurement": "SI (MCF-7)", "setting": "MCF-7 [4]", "result": 9.15},
      {"measurement": "IC50", "setting": "WI-38", "result": "93 ± 2.2", "unit": "µM"}
    ]},
    {"compound": "O=C(CCc1nc2cc(Cl)ccc2[nH]c1=O)Nc1ccccc1", "note": "[Compound 5, 3-(6-Chloro-1,2-dihydro-2-oxoquinoxalin-3-yl)-N-phenylpropanamide]", "values": [
      {"measurement": "IC50", "setting": "HCT-116 [3]; [7]", "result": "45.5 ± 2.7", "unit": "µM"},
      {"measurement": "Cytotoxicity grade HCT-116", "setting": "HCT-116 [3]", "result": "moderate (21–50 (moderate))"},
      {"measurement": "IC50", "setting": "MCF-7 [4]; [8]", "result": "39 ± 2.4", "unit": "µM"},
      {"measurement": "Cytotoxicity grade MCF-7", "setting": "MCF-7 [4]", "result": "moderate (21–50 (moderate))"}
    ]},
    {"compound": "2-(2-(3-(6-Chloro-3-oxo-3,4-dihydroquinoxalin-2-yl)propanoyl)hydrazine-1-carbonyl) benzoic acid [Compound 21]", "values": [
      {"measurement": "IC50", "setting": "HCT-116 [3]; [9]", "result": "48.2 ± 2.7", "unit": "µM"},
      {"measurement": "IC50", "setting": "MCF-7 [4]; [10]", "result": "41.5 ± 2.5", "unit": "µM"}
    ]},
    {"compound": "COc1cccc2c1C(=O)c1c(O)c3c(c(O)c1C2=O)C[C@@](O)(C(=O)CO)C[C@@H]3O[C@H]1C[C@H](N)[C@H](O)[C@H](C)O1", "note": "[DOX, Doxorubicin, reference compound]", "values": [
      {"measurement": "IC50", "setting": "HCT-116 [3]; [7]", "result": "9.27 ± 0.3", "unit": "µM"},
      {"measurement": "SI (HCT-116)", "setting": "HCT-116 [3]", "result": 0.72},
      {"measurement": "IC50", "setting": "MCF-7 [4]; [8]", "result": "7.43 ± 0.2", "unit": "µM"},
      {"measurement": "SI (MCF-7)", "setting": "MCF-7 [4]", "result": 0.9},
      {"measurement": "IC50", "setting": "[5]", "result": "6.72 ± 0.5", "unit": "µM"}
    ]},
    {"compound": "CN[C@@H]1C[C@H]2O[C@@](C)([C@@H]1OC)n1c3ccccc3c3c4c(c5c6ccccc6n2c5c31)C(=O)NC4", "note": "[Staurosporine]", "values": [
      {"measurement": "BCL2 fold change", "setting": "BCL2", "result": 0.3248, "unit": "fold change"},
      {"measurement": "BCL2 fold change", "setting": "BCL2; listed as staurosporine", "result": 0.33, "unit": "fold change"},
      {"measurement": "BAX fold change", "setting": "BAX", "result": 7.5517, "unit": "fold change"},
      {"measurement": "BAX fold change", "setting": "BAX; listed as staurosporine", "result": 7.55, "unit": "fold change"}
    ]}
  ]
}
